The results in this text go back to ChEMBL document CHEMBL2331343 (Bioorg Med Chem, 2013).

Active and inactive are the calls of the source. No cut-off for these calls is given here.

The assay concerns Rattus norvegicus. Put plainly: Antipsychotic activity in Sprague-Dawley rat schizophrenia model assessed as inhibition of PCP-induced prepulse inhibition at 0.5 mg/kg, ip administered 10 mins prior testing monitored for 5 mins. The class given is functional, organism-based. On the set-up: dose 0.5 mg/kg. Put shortly: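 Male Sprague–Dawley rats (230–280 g) received ip saline or drug 10 min before PCP (5 mg/kg, ip). Acoustic startle PPI was tested 5 min after PCP, after 3-min acclimation: 40 ms, 120 dB white-noise pulse-alone and prepulse+pulse trials, 15–25 s intertrial interval, 74 dB background, about 20 min session. %PPI = [1 − (prepulse+pulse startle)/(pulse-alone startle)] × 100.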

Consider `Cc1nc2n(c(=O)c1CCN1CCC(c3noc4cc(F)ccc34)CC1)CCCC2`, for which the inhibition entry is “Active”.
